Source: ChEMBL document CHEMBL3244125, “In vivo inhibitors of Escherichia coli phenylalanyl-tRNA synthetase” (J Med Chem, 1979)
Activity calls are given as the source filed them. The calls are words filed in the database; no cut-off is given here.

Experiments:
Escherichia coli B [1] = assay: Ratio of IC50 for inhibition of Phe-tRNA synthetase in rel+ Escherichia coli B assessed as growth inhibition to Ki for inhibition of rel+ Escherichia coli B Phe-tRNA synthetase using L-[3H]-phenylalanine as substrate
[2] = Inhibition of Phe-tRNA synthetase in rel+ Escherichia coli B assessed as growth inhibition
Outline: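 E. coli B/r in exponential growth (A600 ≈ 0.3) in basal salts medium (0.2% glucose, phosphate, MgSO4, (NH4)2SO4) was diluted into medium with a range of inhibitor levels. It was incubated at 37 °C for about three generations, until controls reached A600 0.4–0.45. Growth was read at 600 nm as % of control turbidity, and IC50 was taken from % inhibition versus concentration plots.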

[3] = Inhibition of rel+ Escherichia coli B Phe-tRNA synthetase using L-[3H]-phenylalanine as substrate by scintillation counting analysis
Escherichia coli B [4] = assay: Inhibition of Phe-tRNA synthetase in rel+ Escherichia coli B assessed as growth inhibition at IC50 in presence of 2.5 mM L-Phe
Outline: (§1)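 Reversal assay in E. coli B/r. Exponential culture (A600 ≈ 0.3) in basal salts glucose minimal medium was diluted into medium holding the specified amino acid plus inhibitor, at 37 °C. Controls had no inhibitor. Growth was read turbidimetrically at 600 nm after about three generations, as % inhibition relative to control.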

Escherichia coli B [5] = assay: Inhibition of Phe-tRNA synthetase in rel+ Escherichia coli B assessed as tRNA-Phe level at 9.2 uM at 37 degC after 30 mins in absence of casamino acid supplement in tris-glucose minimal media (reference value: 60%)
[6] = molecular target: Isoleucine--tRNA ligase (Escherichia coli K-12) (UniProt P00956); assay: Inhibition of Ile-tRNA synthetase in rel+ Escherichia coli B assessed as tRNA-Ile level at 4.6 uM at 37 degC after 30 mins in absence of casamino acid supplement in tris-glucose minimal media (reference value: 40%)
Sequence of Isoleucine--tRNA ligase (Escherichia coli K-12) (P00956 whole entry): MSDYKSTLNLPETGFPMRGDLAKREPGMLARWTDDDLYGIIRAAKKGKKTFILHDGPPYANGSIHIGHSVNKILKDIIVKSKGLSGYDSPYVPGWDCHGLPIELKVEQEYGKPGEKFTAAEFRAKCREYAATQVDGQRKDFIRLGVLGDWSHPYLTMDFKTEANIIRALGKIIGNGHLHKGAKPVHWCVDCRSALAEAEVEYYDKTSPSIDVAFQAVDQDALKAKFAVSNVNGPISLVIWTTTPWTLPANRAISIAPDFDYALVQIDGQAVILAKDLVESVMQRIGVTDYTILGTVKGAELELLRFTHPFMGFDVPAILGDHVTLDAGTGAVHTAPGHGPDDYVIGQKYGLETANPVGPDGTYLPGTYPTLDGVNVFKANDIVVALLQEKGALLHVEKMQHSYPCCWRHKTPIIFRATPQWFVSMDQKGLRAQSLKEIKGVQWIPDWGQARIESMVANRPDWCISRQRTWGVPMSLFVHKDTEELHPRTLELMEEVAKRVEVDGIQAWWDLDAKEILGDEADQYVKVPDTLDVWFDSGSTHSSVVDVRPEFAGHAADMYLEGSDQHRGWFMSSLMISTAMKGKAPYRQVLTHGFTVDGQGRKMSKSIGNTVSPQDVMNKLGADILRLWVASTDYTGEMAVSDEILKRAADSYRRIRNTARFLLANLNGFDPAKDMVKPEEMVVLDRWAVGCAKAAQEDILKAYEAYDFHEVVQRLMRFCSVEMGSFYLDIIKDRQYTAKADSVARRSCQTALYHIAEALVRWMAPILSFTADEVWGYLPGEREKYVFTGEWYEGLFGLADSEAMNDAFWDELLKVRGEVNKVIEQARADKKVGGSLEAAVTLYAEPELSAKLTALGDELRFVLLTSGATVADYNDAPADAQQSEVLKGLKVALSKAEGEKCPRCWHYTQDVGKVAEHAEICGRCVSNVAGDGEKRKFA

Escherichia coli B [7] = assay: Inhibition of Phe-tRNA synthetase in rel+ Escherichia coli B assessed as formation of [32P]ppGpp at 4.6 uM at 37 degC measured every 1 min by scintillation counting analysis in absence of casamino acid supplement in tris-glucose minimal media
Outline: (§2)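 Exponential cultures in Tris-glucose minimal medium were labeled with carrier-free [32P]phosphate at least 30 min before inhibitor. Four to five 25 µL aliquots were taken at about 1-min intervals into ice-cold 2 M formic acid and held 30 min at 0 °C. Extracts were run on PEI-cellulose TLC in 1.5 M KH2PO4 pH 3.4. ppGpp spots were located by autoradiography and counted. Initial rate was taken as the linear increase over time.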

Escherichia coli B [8] = assay: Inhibition of Phe-tRNA synthetase in rel+ Escherichia coli B assessed as formation of [32P]ppGpp at 23 uM at 37 degC measured every 1 min by scintillation counting analysis in absence of casamino acid supplement in tris-glucose minimal media; outline: as §2
[9] = Inhibition of Phe-tRNA synthetase in rel+ Escherichia coli B assessed as reduction of tRNA-Phe level after 30 mins
Escherichia coli B [10] = assay: Inhibition of Phe-tRNA synthetase in rel+ Escherichia coli B assessed as formation of [32P]ppGpp at 9.2 uM at 37 degC measured every 1 min by scintillation counting analysis in absence of casamino acid supplement in tris-glucose minimal media; outline: as §2
Escherichia coli [11] = assay: Inhibition of Phe-tRNA synthetase in Escherichia coli NP29 assessed as tRNA-Phe level at 230 uM at 30 degC after 30 mins (reference value: 70%)
Outline: (§3)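 Temperature-sensitive Val-tRNA synthetase strain NP29, grown at 30 °C in Tris-glucose minimal medium with 0.2% casamino acids. Inhibitor was added during log growth and the control was kept at 30 °C. After 30 min, cells were quenched with ice and NaN3 and disrupted. Aminoacyl-tRNA was measured by periodate oxidation (1 mM) or Tris-HCl pH 8.0 stripping, with purified synthetases.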

Escherichia coli B [12] = assay: Inhibition of Phe-tRNA synthetase in rel+ Escherichia coli B assessed as formation of [32P]ppGpp at 230 uM at 37 degC measured every 1 min by scintillation counting analysis in presence of casamino acid supplement in tris-glucose minimal media; outline: as §2
[13] = molecular target: Isoleucine--tRNA ligase (Escherichia coli K-12) (UniProt P00956); assay: Inhibition of Ile-tRNA synthetase in Escherichia coli NP29 assessed as tRNA-Ile level at 230 uM at 30 degC after 30 mins (reference value: 40%); outline: as §3
Escherichia coli B [14] = assay: Inhibition of Phe-tRNA synthetase in rel+ Escherichia coli B assessed as growth inhibition at IC50 in presence of Ile; outline: as §1
[15] = molecular target: Isoleucine--tRNA ligase (Escherichia coli K-12) (UniProt P00956); assay: Inhibition of Ile-tRNA synthetase in rel+ Escherichia coli B assessed as tRNA-Ile level at 230 uM at 37 degC after 30 mins in presence of casamino acid supplement in tris-glucose minimal media (reference value: 50%)
Escherichia coli B [16] = assay: Inhibition of Phe-tRNA synthetase in rel+ Escherichia coli B assessed as growth inhibition at IC50 in presence of Ser; outline: as §1
Escherichia coli B [17] = assay: Inhibition of Phe-tRNA synthetase in rel+ Escherichia coli B assessed as half maximal rate of [32P]ppGpp formation at 70 uM measured every 1 min by scintillation counting analysis; outline: as §2
[18] = molecular target: Isoleucine--tRNA ligase (Escherichia coli K-12) (UniProt P00956); assay: Inhibition of Ile-tRNA synthetase in rel+ Escherichia coli B assessed as tRNA-Ile level at 23 uM at 37 degC after 30 mins in absence of casamino acid supplement in tris-glucose minimal media (reference value: 40%)
Escherichia coli B [19] = assay: Inhibition of Phe-tRNA synthetase in rel+ Escherichia coli B assessed as growth inhibition at IC50 in presence of Tyr; outline: as §1
Escherichia coli B [20] = assay: Inhibition of Val-tRNA synthetase in rel+ Escherichia coli B assessed as tRNA-val level at 230 uM at 37 degC after 30 mins in absence of casamino acid supplement in tris-glucose minimal media
Escherichia coli B [21] = assay: Inhibition of Phe-tRNA synthetase in rel+ Escherichia coli B assessed as growth inhibition at IC50 in presence of Pro; outline: as §1
Escherichia coli B [22] = assay: Inhibition of Phe-tRNA synthetase in rel+ Escherichia coli B assessed as tRNA-Phe level at 230 uM at 37 degC after 30 mins in absence of casamino acid supplement in tris-glucose minimal media (reference value: 60%)
Escherichia coli B [23] = assay: Inhibition of Phe-tRNA synthetase in rel+ Escherichia coli B assessed as [3H]-RNA synthesis at 92 uM after 5 mins by scintillation counting analysis in presence of [5-3H]-Uracil
Outline: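 E. coli B/r in exponential growth was labeled with [5-3H]uracil (75 Ci/mol). At intervals, 25 µL culture was put into 1 mL ice-cold trichloroacetic acid for 5 min at 0 °C. Samples were filtered on glass-fibre filters, washed with cold TCA then 95% ethanol, and counted by scintillation.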

Escherichia coli B [24] = assay: Inhibition of Val-tRNA synthetase in rel+ Escherichia coli B assessed as tRNA-val level at 230 uM at 37 degC after 30 mins in presence of casamino acid supplement in tris-glucose minimal media (reference value: 100%)
Escherichia coli B [25] = assay: Inhibition of Phe-tRNA synthetase in rel+ Escherichia coli B assessed as tRNA-Phe level at 23 uM at 37 degC after 30 mins in absence of casamino acid supplement in tris-glucose minimal media (reference value: 60%)
Escherichia coli B [26] = assay: Inhibition of rel+ Phe-tRNA synthetase in Escherichia coli B assessed as tRNA-Phe level at 4.6 uM at 37 degC after 30 mins in absence of casamino acid supplement in tris-glucose minimal media (reference value: 60%)
Escherichia coli B [27] = assay: Inhibition of Phe-tRNA synthetase in rel+ Escherichia coli B assessed as formation of [32P]ppGpp at 92 uM measured every 1 min by scintillation counting analysis; outline: as §2
Escherichia coli B [28] = assay: Inhibition of Phe-tRNA synthetase in rel+ Escherichia coli B assessed as tRNA-Phe level at 230 uM at 37 degC after 30 mins in presence of casamino acid supplement in tris-glucose minimal media (reference value: 90%)
[29] = molecular target: Isoleucine--tRNA ligase (Escherichia coli K-12) (UniProt P00956); assay: Inhibition of Ile-tRNA synthetase in rel+ Escherichia coli B assessed as tRNA-Ile level at 230 uM at 37 degC after 30 mins in absence of casamino acid supplement in tris-glucose minimal media (reference value: 40%)
Escherichia coli B [30] = assay: Inhibition of Phe-tRNA synthetase in rel+ Escherichia coli B assessed as growth inhibition at 92 uM
Outline: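 E. coli B/r in log phase at 37 °C, with inhibitor added at a set time. Cell density was followed turbidimetrically at 600 nm alongside ppGpp and RNA synthesis measurements.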

Escherichia coli [31] = assay: Inhibition of Phe-tRNA synthetase in Escherichia coli NP29 assessed as formation of [32P]ppGpp at 230 uM at 30 degC measured every 1 min by scintillation counting analysis; outline: as §2
Escherichia coli B [32] = assay: Inhibition of Phe-tRNA synthetase in rel+ Escherichia coli B assessed as growth inhibition at IC50 in presence of Val; outline: as §1
Escherichia coli B [33] = assay: Inhibition of Phe-tRNA synthetase in rel+ Escherichia coli B assessed as formation of [32P]ppGpp at 230 uM at 37 degC measured every 1 min by scintillation counting analysis in absence of casamino acid supplement in tris-glucose minimal media; outline: as §2
[34] = molecular target: Isoleucine--tRNA ligase (Escherichia coli K-12) (UniProt P00956); assay: Inhibition of Ile-tRNA synthetase in rel+ Escherichia coli B assessed as tRNA-Ile level at 9.2 uM at 37 degC after 30 mins in absence of casamino acid supplement in tris-glucose minimal media (reference value: 40%)
Escherichia coli [35] = assay: Inhibition of Val-tRNA synthetase in Escherichia coli NP29 assessed as tRNA-val level at 230 uM at 30 degC after 30 mins (reference value: 30%); outline: as §3

NCCc1ccccc1 [PHENETHYLAMINE] showed a Ratio (Escherichia coli B [1]) of 117, an IC50 [2] of 10900 µM and a Ki [3] of 93 µM.
In the case of OC[C@@H](Cc1ccccc1)NCc1ccccc1, the inhibition (Escherichia coli B [4]) is reported as “inactive”, the Ratio (Escherichia coli B [1]) is reported as 106 and the IC50 [2] is reported as 82 µM. It also gave a Ki [3] of 0.77 µM.
With c1ccc(CCNCc2ccccc2)cc1 the inhibition (Escherichia coli B [4]) was “inactive”, the Ratio (Escherichia coli B [1]) was 115 and the IC50 [2] was 77 µM. The Ki [3] was 0.67 µM.
With C[C@@H](Cc1ccccc1)NCc1ccccc1 the inhibition (Escherichia coli B [4]) was “inactive”, the Ratio (Escherichia coli B [1]) was 105 and the IC50 [2] was 590 µM. The Ki [3] was 5.6 µM.
With C[C@H](Cc1ccccc1)NCc1ccccc1 [N-BENZYLAMPHETAMINE] the inhibition (Escherichia coli B [5]) was 35%, the inhibition (Escherichia coli B [4]) was “inactive” and the inhibition [6] was 40%. For the same molecule, the inhibition (Escherichia coli B [7]) was “Active”, the Ratio (Escherichia coli B [1]) was 107 and the inhibition (Escherichia coli B [8]) was “Active”. The IC50 [9] was 13 µM, the inhibition (Escherichia coli B [10]) was “Active” and the inhibition (Escherichia coli [11]) was 5%. The inhibition (Escherichia coli B [12]) was “Active”, the inhibition [13] was 45% and the inhibition (Escherichia coli B [14]) was “Active”. The inhibition [15] was 55%, the inhibition (Escherichia coli B [16]) was “Active” and the inhibition (Escherichia coli B [17]) was “Active”. For the same molecule, the IC50 [2] was 15 µM, the inhibition [18] was 45% and the inhibition (Escherichia coli B [19]) was “Active”. For the same molecule, the inhibition (Escherichia coli B [20]) was 100%, the inhibition (Escherichia coli B [21]) was “Active” and the inhibition (Escherichia coli B [22]) was 10%. The inhibition (Escherichia coli B [23]) was “Active”, the inhibition (Escherichia coli B [24]) was 100% and the inhibition (Escherichia coli B [25]) was 20%. The inhibition (Escherichia coli B [26]) was 45%, the inhibition (Escherichia coli B [27]) was “Active” and the inhibition (Escherichia coli B [28]) was 15%. The inhibition [29] was 45%, the inhibition (Escherichia coli B [30]) was “Active” and the inhibition (Escherichia coli [31]) was “Active”. For the same molecule, the inhibition (Escherichia coli B [32]) was “Active”, the inhibition (Escherichia coli B [33]) was “Active” and the Ki [3] was 0.14 µM. It also gave an inhibition [34] of 40% and an inhibition (Escherichia coli [35]) of 95%.
